PDI turbidity = inhibitors of human PDI, primary screen, biochemical, turbidity, single point, plate reader. Protein disulfide-isomerase (Homo sapiens), P07237. PDI insulin aggregation turbidity, A650, 90 min. inhibition, % at 10 µM. actives 0.052% (n = 350,000). AID 588391, 2011;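 active means mean inhibition across replicates of 30% or more, whatever share of single replicates reach that level; inconclusive means mean inhibition below 30% while every single replicate reaches 30%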
ERp5 block = inhibitors of ERp5-driven insulin aggregation, primary screen, biochemical, turbidity, absorbance 650 nm, single point | AID 651711, 2012 | actives 0.05% (n = 350,000) | Protein disulfide-isomerase A6 (Homo sapiens), Q15084 | 90 min | inhibition, % at 9.99 µM;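 active means mean replicate inhibition above about 25%, with every replicate also reaching it, limit read from the data, passing the limit was not always enough; inconclusive means only one of those two criteria met; inactive means neither criterion met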
Target sequence (Q15084 whole entry, looked up): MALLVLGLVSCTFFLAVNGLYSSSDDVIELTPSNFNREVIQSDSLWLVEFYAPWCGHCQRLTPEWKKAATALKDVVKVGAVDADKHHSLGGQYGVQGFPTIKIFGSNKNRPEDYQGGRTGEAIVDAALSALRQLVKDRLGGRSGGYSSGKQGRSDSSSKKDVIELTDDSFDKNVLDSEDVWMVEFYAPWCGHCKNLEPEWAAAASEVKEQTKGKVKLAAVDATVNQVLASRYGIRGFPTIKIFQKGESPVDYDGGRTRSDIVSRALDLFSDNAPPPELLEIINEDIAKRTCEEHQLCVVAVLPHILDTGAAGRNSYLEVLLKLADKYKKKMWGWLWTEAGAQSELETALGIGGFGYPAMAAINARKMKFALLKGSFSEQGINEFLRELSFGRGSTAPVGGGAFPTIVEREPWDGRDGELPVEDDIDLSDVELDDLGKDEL
TbMetRS inhib = T. brucei MetRS inhibitors, primary screen, biochemical, luminescence; methionyl-tRNA synthetase (Trypanosoma brucei brucei); purified T. brucei MetRS, ATP depletion, Kinase-Glo luminescence; inhibition, % at 11.9 µM; actives 0.4% (n = 360,000); AID 624268, 2012;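 active means inhibition above a per-plate cutoff of the control wells' mean inhibition plus 3 SD, cut at about 5.5% in these data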;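 further: 0% = DMSO wells median and 100% = median of wells with control inhibitor compound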
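Dosing: 11.9 µM single point; system: parasite MetRS enzyme; technique: luminescence of leftover ATP; times: 15 min enzyme-compound preincubation, 2 h reaction, 10 min detection, 25 °C; replicates: each compound tested once; read-out basis: percent inhibition relative to median high and low control wells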
Numbers without * were called inactive; ? = inconclusive; . = no result given; ! = a repeat was not active. This is a sample that favours compounds with a hit; in the whole collection about 0.4% have one here.

SMILES | PDI turbidity | ERp5 block | TbMetRS inhib
O=C(NCCSCc1c(F)cccc1Cl)Nc1ccccc1 | 0.3 | . | 7.8*
COc1ccccc1C(=O)Nc1ccc2c(c1)OC[C@H](C)N(C(C)=O)C[C@H](C)[C@H](OC)CN(C)C2=O | . | 1.2 | .
CCNC(=O)[C@@H]1[C@@H](CO)[C@@H]2Cn3c(ccc(-c4cccc(F)c4)c3=O)[C@@H]2N1Cc1nccs1 | . | -6.3 | .
CN(CC(=O)Nc1ccc(F)cc1)CC(=O)NC1CCCCC1 | 11.2 | 25.2* | 0.1
O=S(=O)(O)c1cc(O)c2c(O)c(N=Nc3cc(Cl)ccc3O)c(S(=O)(=O)O)cc2c1 | -1.9 | . | 18.1*
Cc1cc(C)c(S(=O)(=O)Nc2cccc(-n3cnnn3)c2)c(C)c1 | 0.9 | 1.1 | 2.2
NNC(=O)c1cc(-c2ccc(O)cc2)nc2ccc(Br)cc12 | 40.4* | 9.8 | -0.5
C[C@@H]1CN([C@@H](C)CO)C(=O)c2cccc(NC(=O)NC3CCCCC3)c2O[C@@H]1CN(C)C(=O)Nc1ccccc1 | . | 0.2 | .
CC(C)c1cn(CC[C@H]2CC[C@@H](NC(=O)C3CCOCC3)[C@H](CO)O2)nn1 | . | -0.8 | .
Clc1ccc(OCCN2CCCCC2)c(Cl)c1 | 3.7 | . | 4.0
COc1ccc(NC(=O)N(C)C[C@H]2OCCCC[C@@H](C)Oc3ccc(NS(=O)(=O)c4ccccc4)cc3C(=O)N([C@H](C)CO)C[C@@H]2C)cc1 | . | -10.2 | .
COc1ccc2c(c1)[nH]c1c(=O)n(CCC3=CCCCC3)cnc12 | 17.9 | . | -0.9
CN(C)C(=O)C[C@H]1C[C@@H]2c3cc(NS(C)(=O)=O)ccc3O[C@@H]2[C@H](CO)O1 | . | 14.8 | .
Cc1ccc(O)c(C(=O)c2cc(C#N)c(=O)n(-c3c(C)n(C)n(-c4ccccc4)c3=O)c2)c1 | 18.8 | . | -1.7
CCCNC(=O)C[C@@H]1CC[C@H]2[C@@H](COC[C@@H](O)CN2C(=O)Nc2ccccc2OC)O1 | . | 3.0 | .
COc1cccc(NC(=O)C/C(C)=N/NC(=O)c2ccccc2Cl)c1 | -1.2 | 0.7 | -0.4
Clc1ccc(OCc2cn3cccnc3n2)c2ncccc12 | -8.3 | . | -1.8
C[C@@H]1CN([C@@H](C)CO)C(=O)c2cccc(NS(=O)(=O)c3ccc(Cl)cc3)c2O[C@H]1CN(C)Cc1ccc(C(F)(F)F)cc1 | . | 3.7 | .
O=C(NCc1ccco1)/C(=C/c1cccc(C(F)(F)F)c1)c1nc2ccccc2[nH]1 | 12.6 | . | 0.8
O=C(C[C@@H]1CC[C@H]2[C@@H](COC[C@H](O)CN2Cc2ccc(Cl)cc2)O1)NCc1cccc(F)c1 | . | 4.0 | .
CC(Oc1ccccc1)C(=O)Nc1cccc(-c2nc3ccccc3[nH]2)c1 (configuration not stated) | 1.6 | . | 37.8*
C[C@@H]1CCCCO[C@H](CN(C)C(=O)C2CCCCC2)[C@H](C)CN([C@@H](C)CO)C(=O)c2cc(NS(=O)(=O)c3ccc(Cl)cc3)ccc2O1 | . | -0.9 | .
Cc1ccc(CC(=O)Nc2cccc(S(=O)(=O)N3CCOCC3)c2)cc1 | -2.2 | 4.3 | 3.0
C[C@@H]1O[C@@H](O[C@@H]2C(=O)c3c(O)cc(O)cc3O[C@H]2c2ccc(O)c(O)c2)[C@H](O)[C@H](O)[C@H]1O | 44.4* | -0.7 | 0.4
O=C(Nc1nc2c(Cl)cccc2s1)c1ccc([N+](=O)[O-])o1 | -3.8 | 1.1 | -0.5
SMILES | PDI turbidity | ERp5 block | TbMetRS inhib
Nc1ccccc1SC(CC(=O)c1ccccc1)c1cccc([N+](=O)[O-])c1 (configuration not stated) | 56.4* | 5.0 | 0.1
COc1cc(/C=C2\SC(=S)N(NS(=O)(=O)c3ccccc3)C2=O)ccc1O | 40.8* | 1.2 | 1.1
Cc1cc(/C=C2\SC(=S)N(C)C2=O)c(C)n1-c1ccc(O)cc1 | 74.8* | 4.8 | -0.3
C[C@@H]1CN([C@H](C)CO)C(=O)Cc2cc(NS(=O)(=O)c3ccc(F)cc3)ccc2O[C@H]1CN(C)S(=O)(=O)c1cn(C)cn1 | . | 20.4 | .
COCC#Cc1cnc2c(c1)C(=O)N([C@H](C)CO)C[C@@H](C)[C@H](CN(C)C(=O)NC1CCCC1)O2 | . | 59.3* | .
Cc1noc(C)c1NC(=O)N(C)C[C@H]1Oc2ccc(NC(=O)Cc3ccccc3)cc2CC(=O)N([C@@H](C)CO)C[C@H]1C | . | 1.4 | .
O=C(C[C@@H]1C=C[C@@H](NC(=O)Nc2ccc(C(F)(F)F)cc2)[C@@H](CO)O1)NCc1ccccn1 | . | -2.0 | .
CCSc1nnc([C@H](Cc2c[nH]c3ccccc23)NC(=O)OC(C)(C)C)o1 | 49.3* | . | -0.5
CS(=O)(=O)N1CCN(C(=O)c2csc3ccccc23)CC1 | 4.7 | 0.7 | 0.5
OCC1(CCOc2ccccc2)CCN(Cc2cn[nH]c2-c2ccc(F)cc2)CC1 | 7.1 | 0.4 | -0.2
S=C1Nc2ccccc2CS1 | -2.1 | 3.8 | -0.6
C[C@H]1CN([C@@H](C)CO)C(=O)c2cc(NC(=O)Nc3ccccc3)ccc2O[C@@H]1CN(C)S(=O)(=O)c1ccccc1 | . | -0.6 | .
Nc1ccccc1SC(CC(=O)c1ccccc1)c1ccc([N+](=O)[O-])cc1 (configuration not stated) | -0.3 | 2.7 | -0.2
C[C@@H]1CN([C@H](C)CO)C(=O)Cc2cc(NS(=O)(=O)c3ccc(F)cc3)ccc2O[C@@H]1CN(C)S(=O)(=O)c1cn(C)cn1 | . | 26.9* | .
O=C(NC(Cc1ccc(O)cc1)C(=O)N=Nc1c(O)[nH]c2ccccc12)c1ccccc1 (configuration not stated) | 44.9* | 2.6 | -0.1
C[C@@H]1CN([C@@H](C)CO)C(=O)c2cc(/C=C/c3ccccc3)cnc2O[C@H]1CN(C)C(=O)CN(C)C | . | 1.3 | .
COc1cccc(CN2[C@H](CO)[C@H](c3ccccc3)C23CN(C(=O)C2CCOCC2)C3)c1 | . | -1.7 | .
COc1cccc(-n2c(SCC(=O)NCc3ccco3)nnc2-c2c[nH]c3ccccc23)c1 | . | -2.3 | 5.1
CC(C)C#Cc1cnc2c(c1)C(=O)N([C@@H](C)CO)C[C@H](C)[C@@H](CN(C)C(=O)c1ccccc1F)O2 | . | 0.9 | .
O=C(CN(Cc1ccco1)C(=O)c1ccccc1)Nc1ccc(Cl)c(Cl)c1 | 16.0 | . | 5.8*
Cc1ccccc1C(=O)N(C)[C@H]1C[C@H]2c3[nH]c4c(-c5ccccc5)cccc4c3CCN2C(=O)[C@H]1[C@H](C)O | . | -3.3 | .
O=C(NCc1ccccc1F)c1cccc(S(=O)(=O)NCc2ccccc2)c1 | 5.7 | 9.8 | -0.1
COc1cccc(/C=N/Nc2nc3ccccc3[nH]2)c1OC | 0.3 | 3.2 | 2.2
COCC#Cc1cnc2c(c1)C(=O)N([C@@H](C)CO)C[C@H](C)[C@@H](CN(C)C(=O)NC1CCCC1)O2 | . | 49.8* | .
N#Cc1c(NCCN)nc(NCc2ccccc2)c2c1CCN(Cc1ccccc1)C2 | 3.6 | . | 18.8*
O=C(C1=C[C@H](c2ccc3c(c2)OCO3)C[C@H](OCCCCO)O1)N1CCN(Cc2ccc3c(c2)OCO3)CC1 | 4.3 | -2.0 | 0.6
C[C@H]1CN([C@@H](C)CO)C(=O)c2cc(NC(=O)C3CC3)ccc2O[C@@H]1CN(C)S(=O)(=O)c1cccs1 | . | -5.6 | .
CCCNC(=O)C[C@@H]1C[C@H]2c3cc(NC(=O)CC4CC4)ccc3O[C@H]2[C@H](CO)O1 | . | 61.6* | .

Compound activity (PubChem)
